In ChEMBL document CHEMBL1255487, “Preclinical evaluation of the antifolate QN254, 5-chloro- N'6'-(2,5-dimethoxy-benzyl)-quinazoline-2,4,6-triamine, as an antimalarial drug candidate” (Antimicrob Agents Chemother, 2010):

Assays:
[1] = Binding affinity to recombinant Plasmodium falciparum V1/S DHFR S108N, N51I, C59R, I164L mutant by competitive binding assay; set-up: species or system V1S
[2] = Binding affinity to wild type Plasmodium falciparum DHFR by competitive binding assay
Plasmodium berghei [3] = test: Antimalarial activity against Plasmodium berghei ANKA infected in NMRI mice (Mus musculus) assessed as reduction in parasitemia at 3 times 30 mg/kg, perorally measured on day 3 postinfection; type: functional; set-up: scale not given: the % may be the effect or the level left; conditions: route oral
Method in brief: (§1)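 P. berghei ANKA given intravenously to groups of 5 female NMRI mice (20–22 g): 0.2 ml of 1 × 10^8 parasitized erythrocytes/ml from a donor mouse. Oral dosing in 0.5% carboxymethyl cellulose. Parasitemia counted by microscopy. Activity is the control-minus-treated parasitemia difference, expressed as percent of untreated controls.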

Mus musculus [4] = test: Toxicity in NMRI mice (Mus musculus) infected with Plasmodium berghei ANKA at 3 times 30 mg/kg, perorally measured up to 30 days postinfection; type: organism-based; set-up: dose 30 mg/kg, route oral; conditions: in vivo, po, 720 h
Mus musculus [5] = test: Toxicity in NMRI mice (Mus musculus) infected with Plasmodium berghei ANKA at 100 mg/kg, perorally administered as single dose measured up to 30 days postinfection; type: organism-based; set-up: dose 100 mg/kg, route oral; conditions: in vivo, po, 720 h
Plasmodium berghei [6] = test: Antimalarial activity against Plasmodium berghei ANKA infected in NMRI mice (Mus musculus) assessed as mean survival time at 3 times 30 mg/kg, perorally; type: functional; conditions: route oral
Method in brief: (§2)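 Infection: 5 female NMRI mice (20–22 g) per group, inoculated intravenously with 0.2 ml of donor blood at 1 × 10^8 parasitized erythrocytes/ml. Oral administration in 0.5% carboxymethyl cellulose. Survival time recorded up to 30 days after infection and averaged per group.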

Plasmodium berghei [7] = test: Antimalarial activity against Plasmodium berghei ANKA infected in NMRI mice (Mus musculus) assessed as cure rate at 100 mg/kg, perorally administered as single dose measured on […]; type: functional; conditions: route oral
Method in brief: (§3)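 Female NMRI mice (20–22 g), 5 per group, infected intravenously with 0.2 ml of 1 × 10^8 parasitized erythrocytes/ml from a fresh donor mouse. Compound suspended in 0.5% carboxymethyl cellulose and given orally. Survival followed to day 30 post-infection; an animal was scored cured if it survived to day 30 without parasites.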

Plasmodium berghei [8] = test: Antimalarial activity against Plasmodium berghei ANKA infected in NMRI mice (Mus musculus) assessed as cure rate at 3 times 30 mg/kg, perorally measured […]; type: functional; conditions: route oral; method in brief: as §3
Plasmodium berghei [9] = test: Antimalarial activity against Plasmodium berghei ANKA infected in NMRI mice (Mus musculus) assessed as reduction in parasitemia at 100 mg/kg, perorally administered as single dose measured on day 3 postinfection; type: functional; set-up: scale not given: the % may be the effect or the level left; conditions: route oral; method in brief: as §1
Plasmodium falciparum [10] = test: Antimalarial activity against pyrimethamine-resistant Plasmodium falciparum clinical isolate harboring S108N, C59R mutation in DHFR assessed as decrease in parasitaemia; type: functional, organism-based
Method in brief: (§4)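 P. falciparum grown in RPMI 1640 with 10% (v/v) human serum, 25 mM bicarbonate, 2 mM glutamine, 25 mM HEPES, 5 nM para-aminobenzoic acid and 23 nM folic acid. Parasites exposed to a concentration series. Read-out is [3H]hypoxanthine incorporation into nucleic acid. IC50 taken from non-linear regression of the dose–response curve.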

Plasmodium falciparum [11] = test: Antimalarial activity against pyrimethamine-resistant Plasmodium falciparum clinical isolate harboring S108N, N51I mutation in DHFR assessed as decrease in parasitaemia; type: functional, organism-based; method in brief: as §4
Plasmodium falciparum [12] = test: Antimalarial activity against pyrimethamine-resistant Plasmodium falciparum V1/S harboring S108N, N51I, C59R, I164L mutation in DHFR assessed as decrease in parasitaemia; type: functional, organism-based; conditions: V1S
Plasmodium falciparum [13] = test: Antimalarial activity against pyrimethamine-resistant Plasmodium falciparum clinical isolate harboring S108N, N51I, C59R mutation in DHFR assessed as decrease in parasitaemia; type: functional, organism-based; method in brief: as §4
Plasmodium falciparum [14] = test: Selectivity ratio of Ki for recombinant Plasmodium falciparum V1/S DHFR S108N, N51I, C59R, I164L mutant to Ki for wild type Plasmodium falciparum DHFR
[15] = Selectivity ratio of Ki for human recombinant DHFR to Ki for wild type Plasmodium falciparum DHFR
Dihydrofolate reductase = target: T1, Dihydrofolate reductase (Homo sapiens, UniProt P00374); test: Binding affinity to human recombinant DHFR expressed in Escherichia coli BL21(DE3) by competitive binding assay
T1 sequence (P00374 whole entry): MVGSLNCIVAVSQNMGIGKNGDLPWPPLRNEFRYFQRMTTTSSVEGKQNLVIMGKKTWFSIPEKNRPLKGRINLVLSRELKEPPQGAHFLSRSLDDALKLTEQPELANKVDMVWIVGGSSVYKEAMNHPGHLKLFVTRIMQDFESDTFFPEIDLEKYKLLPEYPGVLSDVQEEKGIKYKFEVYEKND

Plasmodium berghei [16] = test: Antimalarial activity against Plasmodium berghei ANKA infected in NMRI mice (Mus musculus) assessed as survival rate at 100 mg/kg, perorally administered as single dose; type: functional; conditions: route oral; method in brief: as §2
Plasmodium berghei [17] = test: Antimalarial activity against Plasmodium berghei ANKA infected in perorally dosed NMRI mice (Mus musculus) assessed as reduction in parasitemia administered as single dose measured on day 3 postinfection; type: functional; conditions: for ED50 / ED90: po, 72 h

Row | Compound | Ki [1] [nM] | Ki [2] [nM] | Activity (Plasmodium berghei [3]) [%] | Activity (Mus musculus [4]) [%] | Activity (Mus musculus [5]) [%] | Survival (Plasmodium berghei [6]) [days] | Activity (Plasmodium berghei [7]) [%] | Activity (Plasmodium berghei [8]) [%] | Activity (Plasmodium berghei [9]) [%] | Survival (Plasmodium berghei [16]) [days] | ED50 (Plasmodium berghei [17]) [mg/kg] | ED90 (Plasmodium berghei [17]) [mg/kg] | further results
1 | CC1(C)N=C(N)N=C(N)N1c1ccc(Cl)cc1 [CYCLOGUANIL] | 454 | 1.51 | – | – | – | – | – | – | – | – | – | – | –
2 | OC(c1cc(C(F)(F)F)nc2c(C(F)(F)F)cccc12)C1CCCCN1 (stereo unspecified) [MEFLOQUINE] | – | – | 99.8 | 0 | 0 | 14.3 | 0 | 0 | 99.6 | – | – | – | –
3 | CCc1nc(N)nc(N)c1-c1ccc(Cl)cc1 [PYRIMETHAMINE] | 385 | 0.59 | – | – | – | – | – | – | – | – | – | – | IC50 (Plasmodium falciparum [10]): 371 nM; IC50 (Plasmodium falciparum [11]): 371 nM; IC50 (Plasmodium falciparum [12]): 3690 nM; IC50 (Plasmodium falciparum [13]): 778 nM
4 | CC1(C)N=C(N)N=C(N)N1OCCCOc1cc(Cl)c(Cl)cc1Cl | 1.9 | 0.5 | – | – | – | – | – | – | – | – | – | – | Ratio Ki (Plasmodium falciparum [14]): 1.8; Ratio Ki [15]: 15; Ki (Dihydrofolate reductase): 7.7 nM
5 | CCN(CC)CCCC(C)Nc1ccnc2cc(Cl)ccc12 (stereo unspecified) [CHLOROQUINE] | – | – | 98.8 | 0 | 0 | 22.1 | 0 | 0 | 89 | 25.5 | 1.9 | 4.2 | inhibition (Plasmodium berghei [17]): Dose dependent effect
6 | C[C@H]1[C@H](OC(=O)CCC(=O)O)O[C@@H]2O[C@@]3(C)CC[C@H]4[C@H](C)CC[C@@H]1[C@@]24OO3 [ARTESUNATE] | – | – | 98.7 | 0 | 0 | 12.2 | 0 | 0 | 98 | 7 | 5.9 | 20.5 | –
